Experimental data reported in ChEMBL document CHEMBL1138802, “New water-soluble sulfonylphosphoramidic acid derivatives of the COX-2 selective inhibitor cimicoxib. A novel approach to sulfonamide prodrugs” (J Med Chem, 2004).

Experiments:
[1] = Volume of distribution after i.v. administration of 1 mg/kg to Dogs; type: ADME, organism-based, Canis lupus familiaris; design: dose 1 mg/kg, route intravenous; conditions: dog, in vivo, iv
Summary of the method: (§1)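 Dogs received the water-soluble phosphoramidic acid prodrug iv at 1 mg/kg as a solution. Parameters (t1/2, AUC/dose in ng h/mL, Cl in mL/h/kg, Vd in mL/kg) were derived from plasma levels of the released parent sulfonamide and reported as mean ± deviation.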

[2] = Clearance after i.v. administration of 1 mg/kg to Dogs; type: ADME, organism-based, Canis lupus familiaris; design: dose 1 mg/kg, route intravenous; conditions: dog, in vivo, iv; summary of the method: as §1
[3] = Half life after i.v. administration of 2 mg/kg to Dogs; type: ADME, organism-based, Canis lupus familiaris; design: dose 2 mg/kg, route intravenous; conditions: dog, in vivo, iv
Summary of the method: (§2)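 Dogs received the parent sulfonamide iv at 2 mg/kg as a suspension. Parameters (t1/2, AUC/dose in ng h/mL, Cl in mL/h/kg, Vd in mL/kg) were derived from its plasma levels and reported as mean ± deviation.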

[4] = biological target: T1, Prostaglandin G/H synthase 2 (Rattus norvegicus) (UniProt P35355); assay: Percentage inhibition of rat carrageenan-induced paw edema after iv administration at 3 mg/kg; type: functional, organism-based; design: dose 3 mg/kg
T1 sequence (whole entry): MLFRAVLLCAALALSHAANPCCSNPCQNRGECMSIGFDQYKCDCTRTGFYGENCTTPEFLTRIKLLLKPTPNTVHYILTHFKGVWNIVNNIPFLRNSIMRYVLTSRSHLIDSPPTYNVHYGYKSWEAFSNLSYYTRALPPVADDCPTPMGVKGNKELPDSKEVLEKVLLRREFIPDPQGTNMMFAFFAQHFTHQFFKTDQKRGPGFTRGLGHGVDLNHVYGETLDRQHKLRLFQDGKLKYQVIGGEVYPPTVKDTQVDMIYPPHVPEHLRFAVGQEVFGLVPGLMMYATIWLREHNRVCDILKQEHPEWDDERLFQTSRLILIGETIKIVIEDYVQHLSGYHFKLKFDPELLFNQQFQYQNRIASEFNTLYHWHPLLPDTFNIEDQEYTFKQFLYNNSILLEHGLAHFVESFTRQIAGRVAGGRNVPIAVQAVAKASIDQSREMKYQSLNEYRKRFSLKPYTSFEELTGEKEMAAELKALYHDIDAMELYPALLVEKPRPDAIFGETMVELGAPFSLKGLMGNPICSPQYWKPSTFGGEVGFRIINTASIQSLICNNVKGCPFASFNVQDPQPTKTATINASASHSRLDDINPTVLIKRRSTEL
Summary of the method: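 Male Sprague–Dawley rats (150–175 g) were dosed iv at 3 mg/kg in PBS (1 mL/kg) 10 min before intraplantar injection of 0.1 mL 1% λ-carrageenan into the hindpaw. Paw volume was measured by water-displacement plethysmometry before and 1, 2, 3 and 4 h after treatment. % inhibition was calculated from the AUC of treated versus control animals.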

[5] = Area under curve after i.v. administration of 1 mg/kg to Dogs; type: ADME, organism-based, Canis lupus familiaris; design: dose 1 mg/kg, route intravenous; conditions: dog, in vivo, iv; summary of the method: as §1
[6] = Area under curve after i.v. administration of 2 mg/kg to Dogs; type: ADME, organism-based, Canis lupus familiaris; design: dose 2 mg/kg, route intravenous; conditions: dog, in vivo, iv; summary of the method: as §2
[7] = Clearance after i.v. administration of 2 mg/kg to Dogs; type: ADME, organism-based, Canis lupus familiaris; design: dose 2 mg/kg, route intravenous; conditions: dog, in vivo, iv; summary of the method: as §2
[8] = Volume of distribution after i.v. administration of 2 mg/kg to Dogs; type: ADME, organism-based, Canis lupus familiaris; design: dose 2 mg/kg, route intravenous; conditions: dog, in vivo, iv; summary of the method: as §2

| Compound | Vd [1] | clearance [2] | half-life [3] | inhibition [4] | AUC/dose [5] | AUC/dose [6] | clearance [7] | Vd [8] |
| --- | --- | --- | --- | --- | --- | --- | --- | --- |
| COc1ccc(-c2c(Cl)ncn2-c2ccc(S(=O)(=O)NP(=O)(O)O)cc2)cc1F | 1.86 L/kg | 4.55 mL/min/kg | 4.9 h | 34.8% | 3641.1 ng·h/mL |  |  |  |
| COc1ccc(-c2c(Cl)ncn2-c2ccc(S(N)(=O)=O)cc2)cc1F [CIMICOXIB] |  |  | 5 h | 34.8% |  | 3253.4 ng·h/mL | 4.87 mL/min/kg | 2.12 L/kg |
| CCC(=O)NS(=O)(=O)c1ccc(-c2c(-c3ccccc3)noc2C)cc1 |  |  |  | 32.6% |  |  |  |  |
